Results reported in ChEMBL document CHEMBL1157791, “Discovery of GSK1070916, a potent and selective inhibitor of Aurora B/C kinase” (J Med Chem, 2010).
One block for each compound: values may come before it. Calls of active or inactive are those of the source. The calls are words filed in the database; no cut-off is given here.

Columns and labels:
Aurora kinase C [1] = target: T1, Aurora kinase C (Homo sapiens, UniProt Q9UQB9); assay: Competitive inhibition of Aurora C ATP binding site
T1 sequence (Q9UQB9 whole entry): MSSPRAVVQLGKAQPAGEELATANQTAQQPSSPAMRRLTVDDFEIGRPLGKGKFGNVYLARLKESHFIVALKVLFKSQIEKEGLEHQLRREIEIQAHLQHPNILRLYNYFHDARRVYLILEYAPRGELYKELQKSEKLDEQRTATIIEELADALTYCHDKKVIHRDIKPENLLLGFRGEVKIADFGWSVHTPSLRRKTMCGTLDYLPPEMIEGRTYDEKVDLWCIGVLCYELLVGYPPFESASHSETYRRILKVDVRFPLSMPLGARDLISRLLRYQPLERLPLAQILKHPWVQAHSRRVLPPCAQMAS

[2] = target: T2, Aurora kinase C (Homo sapiens) (UniProt Q9UQB9); assay: Inhibition of human Aurora C assessed as dissociation half life by rapid dilution method
T2 sequence (whole entry): T1 sequence (Q9UQB9 whole entry)

Aurora kinase C [3] = target: T1, Aurora kinase C; assay: Competitive inhibition of human Aurora C ATP binding site
Cytochrome P450 1A2 = target: T3, Cytochrome P450 1A2 (Homo sapiens, UniProt P05177); assay: Inhibition of CYP1A2 in human liver microsomes using phenacetin as substrate; format: ADME, Microsome
T3 sequence (P05177 whole entry): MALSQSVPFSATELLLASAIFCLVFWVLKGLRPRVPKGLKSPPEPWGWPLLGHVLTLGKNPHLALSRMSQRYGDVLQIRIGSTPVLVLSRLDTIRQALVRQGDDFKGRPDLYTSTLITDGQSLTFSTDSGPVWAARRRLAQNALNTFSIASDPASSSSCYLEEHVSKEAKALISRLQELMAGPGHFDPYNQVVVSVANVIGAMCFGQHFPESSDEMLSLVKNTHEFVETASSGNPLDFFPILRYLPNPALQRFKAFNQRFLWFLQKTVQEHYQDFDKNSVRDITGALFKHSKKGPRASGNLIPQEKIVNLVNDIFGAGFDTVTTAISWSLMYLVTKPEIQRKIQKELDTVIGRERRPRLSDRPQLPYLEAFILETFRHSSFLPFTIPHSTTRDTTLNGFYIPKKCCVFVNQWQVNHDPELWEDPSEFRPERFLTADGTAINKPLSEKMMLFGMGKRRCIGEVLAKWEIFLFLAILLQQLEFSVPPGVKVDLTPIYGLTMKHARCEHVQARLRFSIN
In short: (§1)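 Human liver microsome incubations with a selective probe substrate for each CYP isozyme. Product formation was read by LC/MS/MS. Activity with compound was normalized to activity without compound and expressed as percent of control activity.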

Cytochrome P450 2C9 [4] = target: T4, Cytochrome P450 2C9 (Homo sapiens, UniProt P11712); assay: Inhibition of CYP2C9 in human liver microsomes using diclofenac as substrate; format: ADME, Microsome; in short: as §1
Cytochrome P450 2C19 = Cytochrome P450 2C19 (Homo sapiens, UniProt P33261); assay: Inhibition of CYP2C19 in human liver microsomes using S-mephenytoin as substrate; format: ADME, Microsome
In short: (§2)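 Human liver microsomes were incubated with a selective probe substrate for each CYP isozyme across a compound concentration series. Product formation was monitored by LC/MS/MS. Activity was normalized to the no-compound control, expressed as percent of control activity, and used to generate an IC50.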

Cytochrome P450 2D6 [5] = target: T5, Cytochrome P450 2D6 (Homo sapiens, UniProt P10635); assay: Inhibition of CYP2D6 in human liver microsomes using bufuralol as substrate; format: ADME, Microsome; in short: as §2
Cytochrome P450 3A4 = Cytochrome P450 3A4 (Homo sapiens, UniProt P08684); assay: Inhibition of CYP3A4 in human liver microsomes using midazolam as substrate; format: ADME, Microsome; in short: as §2
[6] = Blood clearance in mouse at 2 mg/kg, iv administered as single dose; format: ADME, organism-based; set-up: dose 2 mg/kg, route intravenous; settings: whole blood
In short: (§3)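 Conscious mice received a single intravenous dose. Blood clearance, dose-normalized AUC(0-∞) and steady-state volume of distribution were derived from the profile.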

Mus musculus [7] = assay: Dose normalized AUC (0 to infinity) in mouse at 2 mg/kg, iv administered as single dose; format: ADME, organism-based; set-up: time infinity, dose 2 mg/kg, route intravenous; settings: in vivo; in short: as §3
[8] = Volume of distribution at steady state in mouse at 2 mg/kg, iv administered as single dose; format: ADME, organism-based; set-up: dose 2 mg/kg, route intravenous; settings: in vivo, read-out: Vdss; in short: as §3
[9] = Mean residence time in mouse at 2 mg/kg, iv administered as single dose; format: ADME, organism-based; set-up: dose 2 mg/kg, route intravenous; settings: in vivo
[10] = Solubility at pH 4; format: physicochemical; settings: buffer
Mus musculus [11] = assay: Inhibition of histone H3 phosphorylation in ip dosed mouse xenografted with human COLO205 cells after 30 hrs; format: functional, organism-based; settings: COLO 205
In short: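 Mice bearing advanced Colo205 tumors were treated intraperitoneally at several doses. Tumor phospho-histone H3 (Ser10) was measured by ELISA 30 h post dose and expressed as percent inhibition relative to control.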

HL-60 [12] = assay: Antitumor activity against human HL60 cells xenografted in nude mouse assessed as complete tumor regression at 75 mg/kg, ip QD for 5 days and for 2 cycles; format: functional, organism-based; set-up: dose 75 mg/kg
In short: (§4)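 Subcutaneous HL-60 xenografts in nude mice. Dosing was intraperitoneal, once daily for five days, repeated for two cycles (qdx5 ×2), at 75 or 100 mg kg-1. Untreated mice served as controls. Tumors were followed for regression and for regrowth up to 51 days after the last dose.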

HL-60 [13] = assay: Antitumor activity against human HL60 cells xenografted in nude mouse assessed as complete tumor regression at 100 mg/kg, ip QD for 5 days and for 2 cycles; format: functional, organism-based; set-up: dose 100 mg/kg; in short: as §4
HL-60 [14] = assay: Antitumor activity against human HL60 cells xenografted in nude mouse assessed as complete suppression of tumor regrowth at 100 mg/kg, ip QD for 5 days and for 2 cycles measured on day 51 post last dose; format: functional, organism-based; set-up: dose 100 mg/kg; in short: as §4
Aurora kinase B [15] = target: T6, Aurora kinase B (Homo sapiens, UniProt Q96GD4); assay: Inhibition of human Aurora B by in vitro inhibition assay
[16] = Permeability by PAMPA; format: ADME; settings: read-out: permeability
Aurora kinase A = target: T7, Aurora kinase A (Homo sapiens, UniProt O14965); assay: Inhibition of human Aurora A
T7 sequence (O14965 whole entry): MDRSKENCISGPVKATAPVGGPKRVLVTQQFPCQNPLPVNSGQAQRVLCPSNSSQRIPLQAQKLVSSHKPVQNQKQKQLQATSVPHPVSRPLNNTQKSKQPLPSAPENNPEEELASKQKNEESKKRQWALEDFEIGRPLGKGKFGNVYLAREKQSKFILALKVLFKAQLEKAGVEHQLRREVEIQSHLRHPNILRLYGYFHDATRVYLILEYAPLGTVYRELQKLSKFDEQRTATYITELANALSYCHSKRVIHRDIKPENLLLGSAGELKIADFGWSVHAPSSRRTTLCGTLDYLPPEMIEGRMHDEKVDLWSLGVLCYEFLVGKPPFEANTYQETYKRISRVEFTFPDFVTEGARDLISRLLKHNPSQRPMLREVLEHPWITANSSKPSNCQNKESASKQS

A549 = assay: Antiproliferative activity against human A549 cells after 6 to 7 days by celltiter-glo luminescence assay in absence of 70% human serum albumin; format: functional, cell-based
[17] = target: Hepatocyte growth factor receptor (Homo sapiens, UniProt P08581); assay: Inhibition of MET
[18] = target: Insulin-like growth factor 1 receptor (Homo sapiens, UniProt P08069); assay: Inhibition of IGF1R
In short: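 Part of a 328 human protein and lipid kinase selectivity panel run as in vitro activity or binding assays.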

Aurora kinase B [19] = target: T6, Aurora kinase B; assay: Inhibition of human Aurora B assessed as residence time by rapid dilution method
[20] = Plasma clearance in iv dosed rat; format: ADME, organism-based
[21] = Half life in iv dosed rat; format: ADME, organism-based; settings: in vivo
[22] = Volume of distribution at steady state in iv dosed rat; format: ADME, organism-based; settings: in vivo, read-out: Vdss
Cytochrome P450 2C9 [23] = target: T4, Cytochrome P450 2C9; assay: Inhibition of CYP2C9; format: ADME
Cytochrome P450 2D6 [24] = target: T5, Cytochrome P450 2D6; assay: Inhibition of CYP2D6; format: ADME
In short: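 Human liver microsomes incubated with a selective probe substrate for each CYP isozyme, with and without test compound. Metabolite formation quantified by LC/MS/MS. Activity with compound normalized to activity without compound and expressed as percent of control. IC50 derived from the concentration response.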

T4 sequence (P11712 whole entry): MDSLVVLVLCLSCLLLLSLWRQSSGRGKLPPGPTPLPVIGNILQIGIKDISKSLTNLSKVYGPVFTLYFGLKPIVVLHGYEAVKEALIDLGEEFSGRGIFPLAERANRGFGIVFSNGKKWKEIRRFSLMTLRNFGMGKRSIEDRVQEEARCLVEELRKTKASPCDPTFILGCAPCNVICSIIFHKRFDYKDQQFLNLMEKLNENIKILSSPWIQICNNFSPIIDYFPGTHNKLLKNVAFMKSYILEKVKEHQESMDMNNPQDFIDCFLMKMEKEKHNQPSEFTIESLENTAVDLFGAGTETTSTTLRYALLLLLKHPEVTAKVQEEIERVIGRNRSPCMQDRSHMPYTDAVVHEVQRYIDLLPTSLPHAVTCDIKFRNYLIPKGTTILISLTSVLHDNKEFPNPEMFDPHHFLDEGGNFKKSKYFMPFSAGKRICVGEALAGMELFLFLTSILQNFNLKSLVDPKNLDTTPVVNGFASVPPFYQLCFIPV
T5 sequence (P10635 whole entry): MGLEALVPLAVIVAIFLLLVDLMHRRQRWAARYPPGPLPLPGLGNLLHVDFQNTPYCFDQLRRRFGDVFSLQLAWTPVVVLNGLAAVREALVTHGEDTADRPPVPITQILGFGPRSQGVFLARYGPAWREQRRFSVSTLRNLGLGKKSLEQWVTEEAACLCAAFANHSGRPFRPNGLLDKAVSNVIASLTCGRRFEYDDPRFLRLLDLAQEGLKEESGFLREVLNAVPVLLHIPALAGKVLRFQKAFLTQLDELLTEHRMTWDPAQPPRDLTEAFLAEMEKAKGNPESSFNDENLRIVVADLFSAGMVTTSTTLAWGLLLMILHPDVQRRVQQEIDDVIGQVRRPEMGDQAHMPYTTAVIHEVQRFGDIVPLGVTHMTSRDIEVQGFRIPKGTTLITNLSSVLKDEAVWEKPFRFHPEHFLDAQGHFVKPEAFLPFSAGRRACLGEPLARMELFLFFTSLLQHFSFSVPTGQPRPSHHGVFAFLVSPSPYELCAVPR
T6 sequence (Q96GD4 whole entry): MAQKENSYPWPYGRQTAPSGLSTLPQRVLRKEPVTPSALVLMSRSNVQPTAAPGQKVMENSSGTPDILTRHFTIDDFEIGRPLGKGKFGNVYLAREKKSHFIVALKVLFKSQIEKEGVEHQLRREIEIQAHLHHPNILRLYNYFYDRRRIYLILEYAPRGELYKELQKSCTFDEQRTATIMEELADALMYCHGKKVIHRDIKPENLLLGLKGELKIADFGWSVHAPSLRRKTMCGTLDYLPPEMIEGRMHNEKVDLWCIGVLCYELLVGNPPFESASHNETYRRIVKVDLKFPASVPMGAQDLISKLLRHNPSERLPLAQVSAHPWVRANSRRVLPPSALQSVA
Sequence of Cytochrome P450 2C19 (P33261 whole entry): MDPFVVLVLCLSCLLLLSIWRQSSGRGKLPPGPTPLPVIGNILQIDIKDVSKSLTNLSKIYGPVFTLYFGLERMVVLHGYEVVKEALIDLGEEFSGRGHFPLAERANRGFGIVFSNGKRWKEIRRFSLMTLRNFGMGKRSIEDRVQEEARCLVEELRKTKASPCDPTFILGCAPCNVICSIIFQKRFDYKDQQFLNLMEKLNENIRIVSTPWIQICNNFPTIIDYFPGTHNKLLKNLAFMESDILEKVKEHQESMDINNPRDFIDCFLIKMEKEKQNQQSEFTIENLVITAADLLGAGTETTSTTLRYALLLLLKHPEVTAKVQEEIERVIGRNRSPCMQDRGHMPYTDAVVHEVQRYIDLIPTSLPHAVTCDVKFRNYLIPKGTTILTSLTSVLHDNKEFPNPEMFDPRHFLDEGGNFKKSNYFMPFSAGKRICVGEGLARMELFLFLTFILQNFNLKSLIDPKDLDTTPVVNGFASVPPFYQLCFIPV
Sequence of Insulin-like growth factor 1 receptor (P08069 31-736 limits assumed): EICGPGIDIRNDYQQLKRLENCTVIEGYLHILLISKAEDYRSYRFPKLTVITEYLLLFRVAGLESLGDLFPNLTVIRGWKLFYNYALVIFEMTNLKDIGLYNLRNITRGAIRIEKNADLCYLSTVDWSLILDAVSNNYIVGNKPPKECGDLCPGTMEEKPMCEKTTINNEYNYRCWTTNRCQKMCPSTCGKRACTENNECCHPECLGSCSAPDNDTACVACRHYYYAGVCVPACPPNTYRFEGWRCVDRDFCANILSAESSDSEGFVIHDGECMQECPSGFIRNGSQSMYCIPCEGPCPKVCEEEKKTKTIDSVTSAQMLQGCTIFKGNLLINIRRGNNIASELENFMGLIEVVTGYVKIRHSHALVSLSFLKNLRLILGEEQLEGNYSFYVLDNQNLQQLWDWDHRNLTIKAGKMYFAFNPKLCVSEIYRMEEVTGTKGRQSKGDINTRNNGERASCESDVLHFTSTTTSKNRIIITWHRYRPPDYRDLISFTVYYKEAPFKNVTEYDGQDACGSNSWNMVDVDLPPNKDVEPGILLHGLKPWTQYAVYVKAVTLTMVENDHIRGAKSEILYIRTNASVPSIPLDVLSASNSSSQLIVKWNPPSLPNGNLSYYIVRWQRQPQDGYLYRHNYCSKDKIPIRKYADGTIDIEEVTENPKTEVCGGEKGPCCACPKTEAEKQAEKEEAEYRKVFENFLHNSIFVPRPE
Sequence of Insulin-like growth factor 1 receptor (P08069 741-1367 limits assumed): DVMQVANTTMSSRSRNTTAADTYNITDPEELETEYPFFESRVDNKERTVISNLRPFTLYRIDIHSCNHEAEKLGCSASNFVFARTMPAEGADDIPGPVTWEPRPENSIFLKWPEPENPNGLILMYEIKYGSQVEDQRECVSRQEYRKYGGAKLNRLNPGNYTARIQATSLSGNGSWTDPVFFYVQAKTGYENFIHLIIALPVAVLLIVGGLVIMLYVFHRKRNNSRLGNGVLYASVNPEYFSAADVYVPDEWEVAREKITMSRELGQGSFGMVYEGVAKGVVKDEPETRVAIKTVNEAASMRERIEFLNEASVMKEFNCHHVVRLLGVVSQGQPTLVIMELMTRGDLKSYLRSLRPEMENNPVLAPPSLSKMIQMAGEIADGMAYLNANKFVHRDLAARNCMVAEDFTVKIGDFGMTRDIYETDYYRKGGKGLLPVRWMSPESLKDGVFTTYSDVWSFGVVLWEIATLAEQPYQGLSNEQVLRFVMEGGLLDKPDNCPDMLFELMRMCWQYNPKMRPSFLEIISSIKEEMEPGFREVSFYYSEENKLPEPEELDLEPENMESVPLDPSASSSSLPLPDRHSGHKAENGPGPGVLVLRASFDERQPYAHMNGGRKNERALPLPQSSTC
Sequence of Hepatocyte growth factor receptor (P08581 whole entry): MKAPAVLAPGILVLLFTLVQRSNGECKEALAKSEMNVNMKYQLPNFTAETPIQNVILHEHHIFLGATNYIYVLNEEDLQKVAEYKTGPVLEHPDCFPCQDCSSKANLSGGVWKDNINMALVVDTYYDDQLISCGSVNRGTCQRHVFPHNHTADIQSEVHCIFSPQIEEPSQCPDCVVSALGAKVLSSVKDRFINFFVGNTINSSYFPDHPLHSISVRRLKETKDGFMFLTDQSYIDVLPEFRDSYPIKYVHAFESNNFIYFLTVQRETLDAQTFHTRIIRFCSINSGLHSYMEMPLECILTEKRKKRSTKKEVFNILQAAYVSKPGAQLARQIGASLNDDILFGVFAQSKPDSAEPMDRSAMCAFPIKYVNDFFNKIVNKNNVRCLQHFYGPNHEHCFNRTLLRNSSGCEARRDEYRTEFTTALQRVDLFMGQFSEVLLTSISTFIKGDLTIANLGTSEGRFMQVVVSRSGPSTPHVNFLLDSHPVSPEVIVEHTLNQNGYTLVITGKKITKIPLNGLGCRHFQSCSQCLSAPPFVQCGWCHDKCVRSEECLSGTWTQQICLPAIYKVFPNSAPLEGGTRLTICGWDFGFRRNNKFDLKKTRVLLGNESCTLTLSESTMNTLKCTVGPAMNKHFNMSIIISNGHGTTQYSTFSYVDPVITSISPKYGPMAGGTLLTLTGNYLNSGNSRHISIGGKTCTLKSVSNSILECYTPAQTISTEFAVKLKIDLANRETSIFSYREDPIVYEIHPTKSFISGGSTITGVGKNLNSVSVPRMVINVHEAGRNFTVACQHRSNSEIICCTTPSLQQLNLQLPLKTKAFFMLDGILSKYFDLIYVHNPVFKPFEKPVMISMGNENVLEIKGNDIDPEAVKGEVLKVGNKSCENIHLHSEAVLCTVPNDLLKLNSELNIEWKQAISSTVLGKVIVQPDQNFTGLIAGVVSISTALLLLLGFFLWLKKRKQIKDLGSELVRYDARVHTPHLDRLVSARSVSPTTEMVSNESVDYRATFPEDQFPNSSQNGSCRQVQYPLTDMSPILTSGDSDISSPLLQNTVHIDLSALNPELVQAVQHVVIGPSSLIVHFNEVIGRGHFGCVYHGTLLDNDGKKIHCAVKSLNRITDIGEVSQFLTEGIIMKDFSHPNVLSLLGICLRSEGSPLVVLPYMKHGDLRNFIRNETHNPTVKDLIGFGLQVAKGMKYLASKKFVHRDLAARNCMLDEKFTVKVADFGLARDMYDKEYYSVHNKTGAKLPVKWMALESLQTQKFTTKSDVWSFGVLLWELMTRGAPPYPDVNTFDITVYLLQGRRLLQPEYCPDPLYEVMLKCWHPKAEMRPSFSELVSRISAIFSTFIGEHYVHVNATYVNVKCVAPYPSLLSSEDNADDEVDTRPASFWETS
Sequence of Cytochrome P450 3A4 (P08684 whole entry): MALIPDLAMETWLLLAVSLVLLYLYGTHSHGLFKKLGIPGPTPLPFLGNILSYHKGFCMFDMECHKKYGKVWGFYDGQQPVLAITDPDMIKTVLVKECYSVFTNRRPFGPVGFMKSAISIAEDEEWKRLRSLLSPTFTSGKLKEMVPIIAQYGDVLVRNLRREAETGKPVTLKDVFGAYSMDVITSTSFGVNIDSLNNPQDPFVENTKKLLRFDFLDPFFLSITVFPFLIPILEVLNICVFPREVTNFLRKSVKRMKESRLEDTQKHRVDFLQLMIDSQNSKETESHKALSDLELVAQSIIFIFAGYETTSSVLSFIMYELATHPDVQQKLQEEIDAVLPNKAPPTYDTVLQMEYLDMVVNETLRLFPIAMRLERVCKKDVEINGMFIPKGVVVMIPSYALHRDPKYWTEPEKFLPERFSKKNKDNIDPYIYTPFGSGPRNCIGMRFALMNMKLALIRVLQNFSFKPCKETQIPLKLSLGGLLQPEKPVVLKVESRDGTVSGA

Structure (SMILES): CCn1cc(-c2ccnc3[nH]c(-c4cccc(CN(C)C)c4)cc23)c(-c2ccc(NC(=O)N(C)C)cc2)n1 [GSK-1070916]
IC50 (Aurora kinase C [1]): 6.5 nM
Ki (Aurora kinase C [1]): 1.5 nM
Activity [2]: 270 min
Ki (Aurora kinase C [3]): 1.5 nM
IC50 (Cytochrome P450 1A2): > 33000 nM
IC50 (Cytochrome P450 2C9 [4]): 38000 nM
IC50 (Cytochrome P450 2C19): 81000 nM
IC50 (Cytochrome P450 2D6 [5]): 12000 nM
inhibition (INH) (Cytochrome P450 3A4): Not Active
clearance [6]: 49.4 mL/min/kg
AUC (Mus musculus [7]): 345 ng·h/mL/mg/kg
Vd [8]: 0.8 L/kg
MRT [9]: 18 min
solubility [10]: > 10000 µg/mL
inhibition (Mus musculus [11]): Dose-dependent effect
inhibition (HL-60 [12]): Active
inhibition (HL-60 [13]): Active
inhibition (HL-60 [14]): Active
IC50 (Aurora kinase B [15]): 5 nM

Papp [16]: 17 ×10⁻⁶ cm/s
IC50 (Aurora kinase A): 631 nM
EC50 (A549): 79 nM
IC50 [17]: 316 nM
IC50 [18]: 158 nM
TIME (Aurora kinase B [19]): 0.128 h
clearance [20]: 128 mL/min/kg
half-life [21]: 12 min
Vd [22]: 1.7 L/kg
IC50 (Cytochrome P450 2C9 [23]): < 100 nM
IC50 (Cytochrome P450 2D6 [24]): < 100 nM
Structure (SMILES): CCn1cc(-c2ccnc3[nH]ccc23)c(-c2ccc(NC(=O)Nc3ccccc3)cc2)n1
